Active and inactive are the calls of the source. The calls are words filed in the database; no cut-off is given here. Positions of bridges follow the written chain, without caps; N, C: chain ends. Residues, ends and D or L forms follow the SMILES beside them.
Experiments:
HEK293 = test: Effect on cAMP production in HEK293 cells at 100 uM incubated for 3 hrs by luciferase reporter gene assay; format: functional, cell-based; settings: Homo sapiens
[1] = target: Potassium voltage-gated channel subfamily A member 6 (Homo sapiens) (UniProt P17658); test: Inhibition of human Kv1.6 at 100 uM
Procedure, shortened: (§1)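 Potassium currents were recorded by two-electrode voltage clamp in oocytes 1–4 days after injecting 50 nl cRNA (1 ng/nl), at 18–22 °C. Bath was 96 mM NaCl, 2 mM KCl, 1.8 mM CaCl2, 2 mM MgCl2, 5 mM HEPES pH 7.4. Toxin was bath-applied at 100 µM. Currents were filtered at 0.5 kHz and sampled at 2 kHz.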

[2] = target: T1, Melanocyte-stimulating hormone receptor (Homo sapiens, UniProt Q01726); test: Displacement of [125I]-NDP-alpha-MSH from human MC1R expressed in CHO-K1 cell membranes incubated for 3 hrs by top-count beta counting
Procedure, shortened: (§2)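 Membranes were from CHO cells stably expressing hMC1R, hMC4R or hMC5R, or from HEK293 cells expressing hMC3R. Competition used 50 pM 125I-NDP-α-MSH with varied competitor, 3 h at room temperature, in 25 mM HEPES pH 7.4, 1 mM MgCl2, 1 mM CaCl2, 0.2 g/L BSA. Nonspecific binding was set with 1 µM NDP-α-MSH. Samples were filtered on PEI-treated GF/C and scintillation counted. At least three experiments in duplicate, mean ± SEM.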
Target sequence in this assay (Q01726 whole entry): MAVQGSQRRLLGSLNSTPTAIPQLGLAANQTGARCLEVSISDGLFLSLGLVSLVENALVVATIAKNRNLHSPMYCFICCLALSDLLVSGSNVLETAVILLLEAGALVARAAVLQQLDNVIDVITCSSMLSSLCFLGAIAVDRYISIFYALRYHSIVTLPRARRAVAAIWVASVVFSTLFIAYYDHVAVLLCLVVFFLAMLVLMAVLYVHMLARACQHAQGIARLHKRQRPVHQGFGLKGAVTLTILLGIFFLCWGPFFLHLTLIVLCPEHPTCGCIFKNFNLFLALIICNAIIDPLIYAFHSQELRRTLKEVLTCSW

[3] = target: Sodium channel protein type 8 subunit alpha (Homo sapiens) (UniProt Q9UQD0); test: Inhibition of human NaV1.6 at 100 uM
Procedure, shortened: (§3)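 Two-electrode voltage clamp of oocytes injected with 50 nl cRNA (1 ng/nl) and recorded 1–4 days later at 18–22 °C. Bath was 96 mM NaCl, 2 mM KCl, 1.8 mM CaCl2, 2 mM MgCl2, 5 mM HEPES pH 7.4. Toxin was applied to the bath at 100 µM. Currents were evoked by 100 ms depolarisation to the voltage of maximal sodium current, filtered at 2 kHz and sampled at 20 kHz.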

[4] = target: A-type voltage-gated potassium channel KCND3 (Homo sapiens, UniProt Q9UK17); test: Inhibition of human Kv4.3 at 100 uM; procedure, shortened: as §1
[5] = target: Acetylcholine receptor; alpha1/beta1/delta/gamma (Homo sapiens) (UniProt P02708+P07510+P11230+Q07001); test: Inhibition of human nAChR alpha1(2)beta1gammadelta; format: protein-complex assay
[6] = target: Sodium channel protein type 5 subunit alpha (Homo sapiens, UniProt Q14524); test: Inhibition of human NaV1.5 at 100 uM; procedure, shortened: as §3
[7] = target: Sodium channel protein type 4 subunit alpha (Homo sapiens) (UniProt P35499); test: Inhibition of human NaV1.4 at 100 uM; procedure, shortened: as §3
Sequence of Sodium channel protein type 4 subunit alpha (Homo sapiens) (P35499 whole entry, looked up): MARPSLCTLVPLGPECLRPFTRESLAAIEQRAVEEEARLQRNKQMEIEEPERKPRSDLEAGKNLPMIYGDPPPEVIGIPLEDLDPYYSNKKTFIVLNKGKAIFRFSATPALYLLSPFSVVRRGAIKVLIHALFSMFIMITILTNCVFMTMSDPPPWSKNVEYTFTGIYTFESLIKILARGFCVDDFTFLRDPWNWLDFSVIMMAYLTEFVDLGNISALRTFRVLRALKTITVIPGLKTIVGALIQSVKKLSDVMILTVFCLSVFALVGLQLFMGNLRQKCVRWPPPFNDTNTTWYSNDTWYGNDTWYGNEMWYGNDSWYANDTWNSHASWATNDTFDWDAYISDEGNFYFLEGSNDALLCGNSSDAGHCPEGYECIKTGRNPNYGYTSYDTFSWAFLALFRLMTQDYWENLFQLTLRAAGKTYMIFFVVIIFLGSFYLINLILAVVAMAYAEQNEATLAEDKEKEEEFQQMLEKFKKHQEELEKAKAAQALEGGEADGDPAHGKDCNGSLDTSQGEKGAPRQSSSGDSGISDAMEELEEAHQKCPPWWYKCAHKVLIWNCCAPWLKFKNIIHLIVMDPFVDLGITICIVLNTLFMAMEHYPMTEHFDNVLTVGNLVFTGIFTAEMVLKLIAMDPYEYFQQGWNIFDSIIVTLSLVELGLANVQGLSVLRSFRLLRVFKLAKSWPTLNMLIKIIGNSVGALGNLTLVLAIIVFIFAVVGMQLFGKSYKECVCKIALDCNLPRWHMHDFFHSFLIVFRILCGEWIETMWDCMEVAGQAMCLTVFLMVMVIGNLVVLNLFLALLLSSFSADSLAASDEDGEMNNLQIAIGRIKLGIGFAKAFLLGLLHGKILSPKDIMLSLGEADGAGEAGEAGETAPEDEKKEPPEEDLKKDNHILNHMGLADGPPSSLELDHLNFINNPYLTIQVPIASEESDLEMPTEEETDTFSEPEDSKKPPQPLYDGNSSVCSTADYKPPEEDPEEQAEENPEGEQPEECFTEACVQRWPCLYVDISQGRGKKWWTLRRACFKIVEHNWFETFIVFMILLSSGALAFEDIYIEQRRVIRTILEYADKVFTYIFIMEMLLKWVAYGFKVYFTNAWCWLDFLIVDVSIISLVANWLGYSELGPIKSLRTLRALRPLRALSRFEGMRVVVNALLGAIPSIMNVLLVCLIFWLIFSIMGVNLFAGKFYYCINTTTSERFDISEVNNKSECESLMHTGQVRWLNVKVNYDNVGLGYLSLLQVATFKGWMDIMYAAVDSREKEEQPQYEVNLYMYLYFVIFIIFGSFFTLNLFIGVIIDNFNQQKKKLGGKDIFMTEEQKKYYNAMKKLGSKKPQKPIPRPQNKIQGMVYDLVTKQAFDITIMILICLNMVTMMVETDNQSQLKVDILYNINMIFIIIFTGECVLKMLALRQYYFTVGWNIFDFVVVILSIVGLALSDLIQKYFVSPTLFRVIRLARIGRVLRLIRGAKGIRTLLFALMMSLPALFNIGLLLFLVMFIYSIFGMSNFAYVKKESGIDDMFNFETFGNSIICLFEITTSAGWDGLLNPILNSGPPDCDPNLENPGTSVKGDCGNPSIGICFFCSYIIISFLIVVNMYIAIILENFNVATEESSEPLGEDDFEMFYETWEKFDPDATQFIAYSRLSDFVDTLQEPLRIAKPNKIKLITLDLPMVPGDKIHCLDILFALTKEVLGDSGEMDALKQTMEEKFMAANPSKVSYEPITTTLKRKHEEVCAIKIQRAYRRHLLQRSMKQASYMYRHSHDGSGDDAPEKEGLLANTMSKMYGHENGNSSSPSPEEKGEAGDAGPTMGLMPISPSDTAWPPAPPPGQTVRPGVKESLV

[8] = target: T1, Melanocyte-stimulating hormone receptor; test: Agonist activity at N-terminal HA-tagged and C-terminal FLAG-tagged human MC1R expressed in HEK293 cells assessed as stimulation of cAMP accumulation at 100 uM incubated for 3 hrs by luciferase reporter gene assay; format: functional, cell-based
Target sequence in this assay (Q01726 whole entry, looked up): as the sequence (Q01726 whole entry) above

[9] = target: Potassium voltage-gated channel subfamily A member 5 (Homo sapiens) (UniProt P22460); test: Inhibition of human Kv1.5 at 100 uM; procedure, shortened: as §1
[10] = target: Potassium voltage-gated channel subfamily A member 1 (Homo sapiens) (UniProt Q09470); test: Inhibition of human Kv1.1 at 100 uM; procedure, shortened: as §1
[11] = target: Voltage-gated inwardly rectifying potassium channel KCNH2 (Homo sapiens, UniProt Q12809); test: Inhibition of human Kv11.1 at 100 uM; procedure, shortened: as §1
[12] = target: Potassium voltage-gated channel subfamily A member 3 (Homo sapiens) (UniProt P22001); test: Inhibition of human Kv1.3 at 100 uM; procedure, shortened: as §1
[13] = target: Potassium voltage-gated channel subfamily A member 4 (Homo sapiens) (UniProt P22459); test: Inhibition of human Kv1.4 at 100 uM; procedure, shortened: as §1
Melanocortin receptor 4 [14] = target: T2, Melanocortin receptor 4 (Homo sapiens, UniProt P32245); test: Displacement of [125I]-NDP-alpha-MSH from human MC4R expressed in CHO-K1 cell membranes incubated for 3 hrs by top-count beta counting relative to control; settings: concentration not given here; procedure, shortened: as §2
T2 sequence (P32245 whole entry): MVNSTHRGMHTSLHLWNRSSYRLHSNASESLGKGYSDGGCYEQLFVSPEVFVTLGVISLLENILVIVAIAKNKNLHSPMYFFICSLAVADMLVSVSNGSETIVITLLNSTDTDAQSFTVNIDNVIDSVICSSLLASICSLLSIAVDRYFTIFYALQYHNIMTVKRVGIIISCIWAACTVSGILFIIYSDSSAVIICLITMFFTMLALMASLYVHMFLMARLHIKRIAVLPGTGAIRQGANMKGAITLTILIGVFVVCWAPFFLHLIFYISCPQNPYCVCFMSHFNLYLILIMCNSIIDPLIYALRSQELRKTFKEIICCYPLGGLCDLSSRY

[15] = target: Sodium channel protein type 3 subunit alpha (Homo sapiens) (UniProt Q9NY46); test: Inhibition of human NaV1.3 at 100 uM; procedure, shortened: as §3
[16] = target: Sodium channel protein type 10 subunit alpha (Homo sapiens) (UniProt Q9Y5Y9); test: Inhibition of human NaV1.8 at 100 uM
Sequence of Sodium channel protein type 10 subunit alpha (Homo sapiens) (Q9Y5Y9 whole entry, looked up): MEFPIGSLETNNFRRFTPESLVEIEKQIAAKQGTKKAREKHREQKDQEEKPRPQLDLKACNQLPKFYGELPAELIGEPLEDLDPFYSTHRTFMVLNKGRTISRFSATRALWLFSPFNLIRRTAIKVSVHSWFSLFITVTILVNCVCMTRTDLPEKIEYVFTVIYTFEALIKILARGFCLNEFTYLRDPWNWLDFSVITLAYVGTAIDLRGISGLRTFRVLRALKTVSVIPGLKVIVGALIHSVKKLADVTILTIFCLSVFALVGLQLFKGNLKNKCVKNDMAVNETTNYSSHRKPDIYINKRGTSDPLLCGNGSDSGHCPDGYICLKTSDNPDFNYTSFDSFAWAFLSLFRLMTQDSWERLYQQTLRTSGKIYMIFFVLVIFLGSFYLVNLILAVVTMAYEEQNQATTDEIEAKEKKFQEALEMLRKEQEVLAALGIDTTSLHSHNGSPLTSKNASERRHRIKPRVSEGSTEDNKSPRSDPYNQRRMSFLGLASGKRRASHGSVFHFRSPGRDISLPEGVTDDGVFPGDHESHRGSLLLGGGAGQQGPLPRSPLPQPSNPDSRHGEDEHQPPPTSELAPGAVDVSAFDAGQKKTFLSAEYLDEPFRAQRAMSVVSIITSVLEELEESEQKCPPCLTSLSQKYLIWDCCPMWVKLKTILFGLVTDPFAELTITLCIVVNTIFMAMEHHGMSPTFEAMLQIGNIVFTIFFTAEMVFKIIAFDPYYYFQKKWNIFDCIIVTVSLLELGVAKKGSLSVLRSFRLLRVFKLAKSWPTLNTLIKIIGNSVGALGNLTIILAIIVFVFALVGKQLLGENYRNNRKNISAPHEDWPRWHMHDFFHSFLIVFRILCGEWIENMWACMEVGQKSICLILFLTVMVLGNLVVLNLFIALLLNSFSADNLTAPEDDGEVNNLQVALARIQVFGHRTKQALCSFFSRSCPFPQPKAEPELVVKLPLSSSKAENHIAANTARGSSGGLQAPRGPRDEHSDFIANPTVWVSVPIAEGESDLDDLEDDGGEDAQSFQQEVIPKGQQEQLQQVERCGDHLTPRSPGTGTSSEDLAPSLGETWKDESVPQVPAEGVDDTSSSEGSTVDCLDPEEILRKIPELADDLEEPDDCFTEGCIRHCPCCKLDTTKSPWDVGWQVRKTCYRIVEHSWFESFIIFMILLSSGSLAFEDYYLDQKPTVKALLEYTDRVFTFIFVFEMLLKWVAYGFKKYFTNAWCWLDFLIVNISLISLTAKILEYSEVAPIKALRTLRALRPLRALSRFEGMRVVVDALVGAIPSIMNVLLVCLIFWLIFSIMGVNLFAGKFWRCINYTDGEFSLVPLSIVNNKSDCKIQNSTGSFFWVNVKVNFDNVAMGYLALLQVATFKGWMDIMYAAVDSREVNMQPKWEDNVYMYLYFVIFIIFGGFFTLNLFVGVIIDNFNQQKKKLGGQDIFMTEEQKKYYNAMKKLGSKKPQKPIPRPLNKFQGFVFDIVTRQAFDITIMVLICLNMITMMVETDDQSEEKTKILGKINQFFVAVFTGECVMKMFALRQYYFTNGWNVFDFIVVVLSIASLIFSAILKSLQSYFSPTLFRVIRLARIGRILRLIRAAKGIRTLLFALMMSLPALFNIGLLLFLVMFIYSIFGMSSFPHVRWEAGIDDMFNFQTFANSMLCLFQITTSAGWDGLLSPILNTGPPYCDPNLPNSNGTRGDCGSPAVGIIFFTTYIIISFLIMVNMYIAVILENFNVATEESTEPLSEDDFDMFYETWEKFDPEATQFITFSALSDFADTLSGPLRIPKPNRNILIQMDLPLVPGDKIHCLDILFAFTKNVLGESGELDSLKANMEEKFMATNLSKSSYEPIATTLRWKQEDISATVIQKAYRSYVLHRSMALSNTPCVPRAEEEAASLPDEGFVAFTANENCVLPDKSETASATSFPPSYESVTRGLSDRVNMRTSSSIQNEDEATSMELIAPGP

[17] = target: Voltage-gated potassium channel KCNC1 (Homo sapiens) (UniProt P48547); test: Inhibition of human Kv3.1 at 100 uM; procedure, shortened: as §1
Melanocortin receptor 3 = Melanocortin receptor 3 (Homo sapiens, UniProt P41968); test: Displacement of [125I]-NDP-alpha-MSH from human MC3R expressed in HEK293 cell membranes incubated for 3 hrs by top-count beta counting
Melanocortin receptor 5 = Melanocortin receptor 5 (Homo sapiens, UniProt P33032); test: Displacement of [125I]-NDP-alpha-MSH from human MC5R expressed in CHO-K1 cell membranes incubated for 3 hrs by top-count beta counting; procedure, shortened: as §2
Sequence of Melanocortin receptor 5 (P33032 whole entry): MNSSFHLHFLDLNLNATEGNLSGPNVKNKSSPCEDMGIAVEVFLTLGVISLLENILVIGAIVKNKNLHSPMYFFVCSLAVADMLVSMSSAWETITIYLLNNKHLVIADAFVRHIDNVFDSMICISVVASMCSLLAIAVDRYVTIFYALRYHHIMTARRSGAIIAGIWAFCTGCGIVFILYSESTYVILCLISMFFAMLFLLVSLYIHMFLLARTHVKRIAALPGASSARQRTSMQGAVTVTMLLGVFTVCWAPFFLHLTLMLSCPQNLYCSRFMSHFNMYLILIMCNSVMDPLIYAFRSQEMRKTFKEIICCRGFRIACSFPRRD

[18] = target: Potassium voltage-gated channel subfamily B member 1 (Homo sapiens) (UniProt Q14721); test: Inhibition of human Kv2.1 at 100 uM; procedure, shortened: as §1
[19] = target: G protein-activated inward rectifier potassium channel 1 (Homo sapiens) (UniProt P48549); test: Inhibition of human GIRK1 at 100 uM
Procedure, shortened: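 Two-electrode voltage clamp of cRNA-injected oocytes at 18–22 °C, holding at −70 mV. Oocytes were superfused with high-K+ solution (96 mM KCl, 2 mM NaCl, 1 mM MgCl2, 1.8 mM CaCl2, 5 mM HEPES pH 7.5). Toxin was applied to the bath at 100 µM. Currents were filtered at 0.05 kHz and sampled at 0.1 kHz.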

[20] = target: Voltage-gated delayed rectifier potassium channel KCNH1 (Homo sapiens) (UniProt O95259); test: Inhibition of human Kv10.1 at 100 uM; procedure, shortened: as §1
Melanocortin receptor 4 [21] = target: T2, Melanocortin receptor 4; test: Agonist activity at human MC4R expressed in HEK293 cells assessed as stimulation of cAMP accumulation at 100 uM incubated for 3 hrs by luciferase reporter gene assay; format: functional, cell-based
[22] = target: Sodium channel protein type 2 subunit alpha (Homo sapiens) (UniProt Q99250); test: Inhibition of human NaV1.2 at 100 uM; procedure, shortened: as §3
[23] = target: Potassium voltage-gated channel subfamily KQT member 1 (Homo sapiens, UniProt P51787); test: Inhibition of human Kv7.1 at 100 uM; procedure, shortened: as §1
[24] = target: Potassium voltage-gated channel subfamily A member 2 (Homo sapiens) (UniProt P16389); test: Inhibition of human Kv1.2 at 100 uM; procedure, shortened: as §1
[25] = target: Neuronal acetylcholine receptor subunit alpha-7 (Homo sapiens) (UniProt P36544); test: Inhibition of human nAChR alpha7
Melanocortin receptor 4 [26] = target: T2, Melanocortin receptor 4; test: Displacement of [125I]-NDP-alpha-MSH from human MC4R expressed in CHO-K1 cell membranes incubated for 3 hrs by top-count beta counting; procedure, shortened: as §2
[27] = target: T1, Melanocyte-stimulating hormone receptor; test: Activity at N-terminal HA-tagged and C-terminal FLAG-tagged human MC1R expressed in HEK293 cells assessed as potentiation of alpha-MSH-induced cAMP accumulation at 100 uM incubated for 3 hrs by luciferase reporter gene assay; format: functional, cell-based
Target sequence in this assay (Q01726 whole entry, looked up): as the sequence (Q01726 whole entry) above

Melanocortin receptor 4 [28] = target: T2, Melanocortin receptor 4; test: Antagonist activity at human MC4R transiently expressed in HEK293 cells assessed as reduction in alpha-MSH-induced cAMP accumulation at 100 uM incubated for 3 hrs by luciferase reporter gene assay
[29] = target: Potassium voltage-gated channel subfamily KQT member 3 (Homo sapiens) (UniProt O43525); test: Inhibition of human Kv7.3 at 100 uM; procedure, shortened: as §1
[30] = target: Voltage-dependent T-type calcium channel subunit alpha-1I (Homo sapiens) (UniProt Q9P0X4); test: Inhibition of human Cav3.3 at 100 uM
Procedure, shortened: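 Oocyte two-electrode voltage clamp at 18–22 °C, 1–4 days after cRNA injection (50 nl, 1 ng/nl). Toxin was bath-applied at 100 µM. Currents were carried by 10 mM Ba2+ and elicited by 200 ms depolarisations from −90 mV to between −50 and +30 mV, filtered at 0.5 kHz and sampled at 2 kHz.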

[31] = target: Sodium channel protein type 1 subunit alpha (Homo sapiens) (UniProt P35498); test: Inhibition of human NaV1.1 at 100 uM; procedure, shortened: as §3

## CC[C@H](C)[C@@H]1NC(=O)[C@@H]2CCCN2C(=O)CNC(=O)[C@H](CO)NC(=O)[C@@H]2CSSC[C@@H]3NC(=O)[C@H]([C@@H](C)O)NC(=O)CNC(=O)[C@H](CSSC[C@H](NC(=O)[C@@H](N)CCCNC(=N)N)C(=O)N[C@@H](CC(C)C)C(=O)N[C@@H](Cc4cnc[nH]4)C(=O)N[C@@H](C)C(=O)NCC(=O)N[C@@H](C)C(=O)N[C@@H](C)C(=O)N2)NC(=O)[C@H](CSSC[C@@H](C(=O)N[C@H](C(=O)O)[C@@H](C)O)NC(=O)[C@H](CCCCN)NC(=O)[C@H](CCCNC(=N)N)NC(=O)[C@H](CCCNC(=N)N)NC(=O)[C@H](CO)NC3=O)NC(=O)[C@@H]2CCCN2C(=O)[C@H]([C@@H](C)CC)NC(=O)[C@H](CCCCN)NC(=O)[C@H](CCC(N)=O)NC1=O (H-RCLHAGAACSGPIQKIPCCGTCSRRKCT-OH; disulfide 2-19, 9-22, 18-27)
HEK293
  Activity: inactive
[1]
  inhibition: inactive
[2]
  Ki: 1.8 µM
[3]
  inhibition: inactive
[4]
  inhibition (INH): Not Active
[5]
  inhibition: inactive
[6]
  inhibition (INH): Not Active
[7]
  inhibition: inactive
[8]
  Activity: Active
[9]
  inhibition: inactive
[10]
  inhibition: inactive
[11]
  inhibition (INH): Not Active
[12]
  inhibition: inactive
[13]
  inhibition: inactive
Melanocortin receptor 4 [14]
  inhibition: 97%
[15]
  inhibition: inactive
[16]
  inhibition: inactive
[17]
  inhibition: inactive
Melanocortin receptor 3
  Ki: 19.8 µM
Melanocortin receptor 5
  Ki: 10 µM
[18]
  inhibition: inactive
[19]
  inhibition: inactive
[20]
  inhibition: inactive
Melanocortin receptor 4 [21]
  Activity: inactive
[22]
  inhibition: inactive
[23]
  inhibition (INH): Not Active
[24]
  inhibition: inactive
[25]
  inhibition: inactive
Melanocortin receptor 4 [26]
  Ki: 7.1 µM
[27]
  Activity: Active
Melanocortin receptor 4 [28]
  Activity: inactive
[29]
  inhibition: inactive
[30]
  inhibition: inactive
[31]
  inhibition: inactive

## CC[C@H](C)[C@@H]1NC(=O)[C@H](C)NC(=O)[C@H](CCCCN)NC(=O)[C@H](CC(C)C)NC(=O)[C@@H]2CSSC[C@@H](C(=O)O)NC(=O)[C@H](CCCCN)NC(=O)[C@@H]3CSSC[C@H](NC(=O)[C@H](CCC(=O)O)NC(=O)[C@H](C(C)C)NC(=O)[C@H](CO)NC(=O)[C@H](C)NC(=O)[C@H](CO)NC(=O)[C@@H](NC(=O)[C@H](CCCNC(=N)N)NC(=O)[C@H](CCSC)NC(=O)[C@H](CC(=O)O)NC(=O)[C@H](CCSC)NC(=O)[C@@H](N)CCC(N)=O)CSSC[C@H](NC(=O)[C@H](CCCCN)NC(=O)CNC(=O)[C@H](Cc4ccccc4)NC(=O)[C@H]([C@@H](C)CC)NC(=O)[C@H](CO)NC(=O)CNC1=O)C(=O)N[C@@H](CCSC)C(=O)N[C@@H](CC(N)=O)C(=O)N[C@@H](CCCCN)C(=O)N[C@@H](CCCCN)C(=O)N3)C(=O)N[C@@H](CCCCN)C(=O)N[C@@H](CCC(N)=O)C(=O)N[C@@H](CCCCN)C(=O)N2 (H-QMDMRCSASVECKQKCLKAIGSIFGKCMNKKCKC-OH; disulfide 6-27, 12-32, 16-34)
HEK293
  Activity: inactive
[1]
  inhibition: inactive
[2]
  Ki: 2.9 µM
[3]
  inhibition: inactive
[4]
  inhibition (INH): Not Active
[5]
  inhibition: inactive
[6]
  inhibition (INH): Not Active
[7]
  inhibition: inactive
[8]
  Activity: Active
[9]
  inhibition: inactive
[10]
  inhibition: inactive
[11]
  inhibition (INH): Not Active
[12]
  inhibition: inactive
[13]
  inhibition: inactive
Melanocortin receptor 4 [14]
  inhibition: 86%
[15]
  inhibition: inactive
[16]
  inhibition: inactive
[17]
  inhibition: inactive
Melanocortin receptor 3
  Ki: 3.9 µM
Melanocortin receptor 5
  Ki: 2.2 µM
[18]
  inhibition: inactive
[19]
  inhibition: inactive
[20]
  inhibition: inactive
Melanocortin receptor 4 [21]
  Activity: inactive
[22]
  inhibition: inactive
[23]
  inhibition (INH): Not Active
[24]
  inhibition: inactive
[25]
  inhibition: inactive
Melanocortin receptor 4 [26]
  Ki: 2.6 µM
[27]
  Activity: Active
Melanocortin receptor 4 [28]
  Activity: inactive
[29]
  inhibition: inactive
[30]
  inhibition: inactive
[31]
  inhibition: inactive

Reference: ChEMBL document CHEMBL4627405, “A Venomics Approach Coupled to High-Throughput Toxin Production Strategies Identifies the First Venom-Derived Melanocortin Receptor Agonists” (J Med Chem, 2020)
